Screens from PubChem BioAssay.
NR2E3 ag-1 = activates human photoreceptor nuclear receptor NR2E3; 320,000 compounds, 0.12% hits; GST-NR2E3/biotin-RetCOR TR-FRET, 1536-well; inhibition of corepressor binding, % at 4.78 µM;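 active = percent inhibition above the cutoff of mean plus 3 SD of all tested compounds, set per screening campaign, cut at about 20% in these data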;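 note: 0% = DMSO wells and 100% = biotin wells as full block of FRET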
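System: GST-tagged NR2E3 plus biotinylated RetCOR corepressor; Amount: 1.35 nM GST-tagged NR2E3 final; Dosing: single nominal compound dose of 4.8 µM; Schedule: 5 h incubation at 4 °C; Technique: TR-FRET with europium anti-GST and streptavidin-D2, 340 nm excitation; Controls: biotin wells as high control, 0.6% DMSO wells as low control.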
Rev-erbA mod = modulators of human Rev-erb alpha DNA binding. AID 1259318. 370,000 compounds, 0.79% hits. Rev-erbα–FITC-DNA binding, fluorescence polarization, 90 min. P20393. activity, % at 10 µM;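 active = activity above about 14%, limit read from the data; passing the limit was not always enough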;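 note: 0% = DMSO wells with 35 nM protein and 100% = DMSO wells with 750 nM protein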
Neddylation inh = inhibitors of human cullin neddylation; P61081+Q13564; TR-FRET cullin neddylation, biochemical; calls only at 25 µM; 360,000 compounds, 0.58% hits; AID 651699; in the data active = inhibition above about 36%
Target sequence (P61081 whole entry, looked up): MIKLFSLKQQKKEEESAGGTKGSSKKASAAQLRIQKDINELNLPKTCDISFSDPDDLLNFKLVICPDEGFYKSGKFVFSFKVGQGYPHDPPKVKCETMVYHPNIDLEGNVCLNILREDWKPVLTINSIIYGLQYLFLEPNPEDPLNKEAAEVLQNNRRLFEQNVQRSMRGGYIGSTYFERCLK
Target sequence (Q13564 whole entry, looked up): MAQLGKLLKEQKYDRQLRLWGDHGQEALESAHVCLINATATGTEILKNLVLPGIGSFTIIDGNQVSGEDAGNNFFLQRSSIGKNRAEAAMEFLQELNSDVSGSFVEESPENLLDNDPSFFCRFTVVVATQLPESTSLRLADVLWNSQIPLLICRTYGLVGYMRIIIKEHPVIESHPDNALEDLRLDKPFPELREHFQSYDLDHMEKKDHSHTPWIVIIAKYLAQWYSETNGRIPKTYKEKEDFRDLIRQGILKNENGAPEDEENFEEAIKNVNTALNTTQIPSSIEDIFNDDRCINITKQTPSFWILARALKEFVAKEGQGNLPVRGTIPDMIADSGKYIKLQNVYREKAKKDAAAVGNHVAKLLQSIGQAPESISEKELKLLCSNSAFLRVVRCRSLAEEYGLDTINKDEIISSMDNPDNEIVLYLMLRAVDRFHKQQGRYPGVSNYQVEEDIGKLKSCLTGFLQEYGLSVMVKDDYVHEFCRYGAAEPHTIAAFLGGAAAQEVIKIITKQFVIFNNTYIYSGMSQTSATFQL
NR2E3 ag-2 = human photoreceptor-specific nuclear receptor agonism; Q9Y5X4; CHO-S Gal4-NCOR/VP16-NR2E3 two-hybrid, luciferase; inhibition of corepressor binding, % at 3.98 µM; 360,000 compounds, 0.35% hits;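 active = inhibition above the mean of all tested compounds plus 3 SD, cut at about 70% in these data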;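 note: 0% = DMSO with NR2E3 transfected cells and 100% = cells lacking NR2E3 construct; higher means lower luciferase signal from less NR2E3 corepressor binding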
PG9 Ab binder = small molecules binding HIV-1 gp120 antibody PG9; TR-FRET gp120-PG9 antibody binding; inhibition, % at 6.7 µM; 360,000 compounds, 0.43% hits; AID 624416; in the data active = inhibition above about 8.5%
NR2E3 ag confirm = NR2E3 (human) agonism, confirmation; shares compounds with NR2E3 ag-1; cell-free NR2E3 corepressor release, TR-FRET, 5 h; activation (reported as inhibition), % at 3.98 µM; 360 compounds, 39% hits; AID 2379; in the data active = activation above about 20%
PPARg-NCOR2 ctr = counter-screen for NR2E3 agonists: human PPARgamma-NCOR2 interaction agonists. shares compounds with NR2E3 ag-1. TR-FRET PPARg-NCOR2 coregulator interaction, biochemical. inhibition, % at 3.98 µM. 360 compounds, 45% hits. AID 504787; in the data active = inhibition above about 20%;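 note: 0% = DMSO vehicle and 100% = wells without protein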
PG9 binder conf = confirmation of small molecules binding HIV-1 gp120 antibody PG9; TR-FRET PG9 antibody binding, biochemical; inhibition, % at 6.7 µM; 1,500 compounds, 90% hits; AID 651571; shares compounds with PG9 Ab binder; in the data active = inhibition above about 9%
PGV04 Ab binding = PGV04 control antibody binding, counter-screen; shares compounds with PG9 Ab binder; TR-FRET PGV04 antibody-gp120 binding, biochemical; inhibition, % at 6.7 µM; 1,500 compounds, 95% hits; in the data active = inhibition above about 9.5%
The depositor's hits bear a star. This is a sample that favours compounds with a hit; in the whole collection about 2% have one here.

O=C(O)c1cc(-c2ccc3c(c2)OCO3)nc2ccc(Br)cc12 was read as NR2E3 ag-1 38*, Rev-erbA mod 0, Neddylation inh inactive, NR2E3 ag-2 -43, PG9 Ab binder 20*, NR2E3 ag confirm 44*, PPARg-NCOR2 ctr 55*, PG9 binder conf 28* and PGV04 Ab binding 34*.
`COc1ccc(CNC(=O)c2ccc(-c3ccccc3)cc2)cc1` gave NR2E3 ag-1 0, Neddylation inh inactive, NR2E3 ag-2 -83 and PG9 Ab binder 5.
`CCCCCN(C(=O)CCC(=O)OCc1ccc(C(C)C)cc1)c1c(N)n(CCCC)c(=O)[nH]c1=O` gave NR2E3 ag-1 2, Rev-erbA mod -6, Neddylation inh inactive, NR2E3 ag-2 -7 and PG9 Ab binder 1.
`Cc1onc(-c2ccccc2Cl)c1C(=O)Nc1nnc(-c2ccc(Br)cc2)s1` gave NR2E3 ag-1 22*, Rev-erbA mod 0, Neddylation inh inactive, NR2E3 ag-2 14, PG9 Ab binder 27*, NR2E3 ag confirm 14, PPARg-NCOR2 ctr 15, PG9 binder conf 31* and PGV04 Ab binding 49*.
COC(=O)c1cc2ccsc2n1CC(=O)Nc1cc(C)cc(C)c1 was read as NR2E3 ag-1 36*, Rev-erbA mod 16, Neddylation inh inactive, NR2E3 ag-2 -11, PG9 Ab binder 33*, NR2E3 ag confirm 19, PPARg-NCOR2 ctr 20*, PG9 binder conf 38* and PGV04 Ab binding 48*.
For O=C(C1=C(O)C(=O)N(CC2CCCO2)C1c1ccccc1F)c1ccco1 (centres undefined) the results were NR2E3 ag-1 36*, Rev-erbA mod -2, Neddylation inh inactive, NR2E3 ag-2 -16, PG9 Ab binder 9.8*, NR2E3 ag confirm 13, PPARg-NCOR2 ctr 12, PG9 binder conf 16* and PGV04 Ab binding 20*.
`O=C(/C=C(\Nc1ccc(F)cc1)c1ccccc1)c1ccccc1` gave Rev-erbA mod 2 and PG9 Ab binder 1.
For COC(=O)c1cc(C(c2ccccc2O)C2CCC(C)(C)O2)n2ccccc12 (centres undefined) the results were Rev-erbA mod -2.
For O=C(O)c1cc(-c2cccs2)nc2ccc(Br)cc12 the results were NR2E3 ag-1 41*, Rev-erbA mod 6, Neddylation inh inactive, NR2E3 ag-2 -35, PG9 Ab binder 40*, NR2E3 ag confirm 41*, PPARg-NCOR2 ctr 53*, PG9 binder conf 54* and PGV04 Ab binding 77*.
For CCC(CO)Nc1cccc2c1S(=O)(=O)N(Cc1cn(Cc3cccc(C(F)(F)F)c3)nn1)Cc1ccccc1O2 (centres undefined) the results were Rev-erbA mod 5.
For CCC(Sc1nc(-c2ccccc2)c(C#N)c(=O)[nH]1)C(=O)Nc1cc(C)on1 (centres undefined) the results were NR2E3 ag-1 27*, Rev-erbA mod -1, Neddylation inh inactive, NR2E3 ag-2 -12, PG9 Ab binder 28*, NR2E3 ag confirm 20*, PPARg-NCOR2 ctr 42*, PG9 binder conf 36* and PGV04 Ab binding 45*.
Screening CSc1nc(-c2ccccc2)c(C#N)c(=O)[nH]1 returned NR2E3 ag-1 22*, Rev-erbA mod 1, Neddylation inh inactive, NR2E3 ag-2 -29, PG9 Ab binder 15*, NR2E3 ag confirm 22*, PPARg-NCOR2 ctr 25*, PG9 binder conf 22* and PGV04 Ab binding 35*.
Screening CCN(CC)C(=O)CC[C@H]1CC[C@]2(CCCN(Cc3ccccn3)C2)O1 returned Rev-erbA mod 0.
